CaV13 FRET inh – Disruptors of the CACNA1D IQ motif to Ca2+-dependent inactivation inhibitor domain association, primary screening, Förster resonance energy transfer in intact living … | HEK cells, CFP/YFP FRET ICDI-IQ, plate reader, 10 min; percent FRET-ratio fall versus neutral wells | inhibition, % at 12.3 µM | 340,000 compounds, 0.098% hits | AID 743397;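 active = mean replicate inhibition of at least 30% and at least 1% of replicates passing that level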;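 also: 0% = median of the neutral control wells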
CAL PDZ FP-1 – blocks peptide binding to the human CAL PDZ domain. Q9HD26. inhibition, % at 24.9 µM. purified CAL PDZ, TMR-peptide fluorescence polarization, 1 h. 300,000 compounds, 0.92% hits;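 active = mean inhibition of at least 30% with at least half of replicates also reaching 30%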;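 also: 0% = DMSO neutral control and 100% = excess unlabeled competitor peptide PRC23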
Keap1-Nrf2 PPI – disrupts human Keap1 binding to Nrf2 peptide; Q14145; AID 504523; inhibition, % at 9.4 µM; Keap1 Kelch-Nrf2 peptide fluorescence polarization, 1536-well; 340,000 compounds, 0.15% hits; in the data active = inhibition above about 12%;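 also: human Keap1 Kelch domain with fluorescein labeled Nrf2 9mer peptide probe; 0% = neutral control wells and 100% = peptide positive control; higher means more block of Keap1 binding to Nrf2 peptide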
LANA-H2B inh – blocks KSHV LANA binding to histone H2A/H2B; inhibition, % (no concentration beside the values); cell-free LANA-H2A/H2B peptide, fluorescence polarization; 320,000 compounds, 0.6% hits; in the data active = inhibition mostly above about 10%, no sharp cut-off; inactive = mostly below about 6.7%
LANA DNA inh – inhibitors of KSHV LANA C-terminal domain DNA binding | MBP-C-LANA/FAM-LBS DNA binding, fluorescence polarization | inhibition, % at 9 µM | 340,000 compounds, 0.078% hits;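 active = highest replicate inhibition at or above 60% at 9 µM, even if other replicates fall short; inactive = all replicates below 60% inhibition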;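 also: 0% = neutral control wells and 100% = 4 µM acridine orange control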
CAL PDZ FP-2 – human CAL PDZ-peptide interaction inhibition; purified CAL PDZ, TMR-peptide fluorescence polarization, 1 h; AID 504414; inhibition, % at 20 µM; 330,000 compounds, 0.02% hits; Q9HD26;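 active = highest replicate inhibition of at least 40%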;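 also: plate controls were DMSO neutral control wells for no effect and unlabeled competitor peptide control wells for full effect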
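Material: tagged CAL PDZ domain; buffer or medium: 25 mM sodium phosphate pH 7.4, 150 mM NaCl, TCEP, IgG, Thesit; compound dosing: single point, 20 µM; schedule: 1 h incubation at room temperature before polarization reading; measured by: FP readout, S and P plane fluorescence; read-out basis: percent inhibition from loss of millipolarization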
Keap1 Kelch bind – binds and thermally shifts human Keap1 Kelch domain; shares compounds with Keap1-Nrf2 PPI; Keap1 Kelch thermal shift, delta Tm; stronger effect = higher value; max delta Tm, degrees C; 400 compounds, 8% hits; in the data active = max delta Tm above about 0.48 degrees C
Dye-only ctr – counter-screen for Keap1 thermal shift hits: dye-only artifacts. shares compounds with Keap1-Nrf2 PPI. 140 tested, under 10 active. delta Tm, degrees C (concentration not given with the values). AID 651858. Sypro Orange dye-only thermal melt, no protein, delta Tm; top dose 26 µM;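 active = at highest dose tested, delta Tm positive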
Starred values were filed as active, the others as inactive; i = inactive; x = no result given. Rows were chosen to be rich in hits. Some 1.5% of all compounds tested hit in one or more screens of this group.

SMILES | CaV13 FRET inh | CAL PDZ FP-1 | Keap1-Nrf2 PPI | LANA-H2B inh | LANA DNA inh | CAL PDZ FP-2 | Keap1 Kelch bind | others
C=CCN1C(=O)[C@]2(OCCC=C[C@H]2C)c2cc(OC)ccc21 | -5 | x | x | x | x | x | x
O=[N+]([O-])c1ccc(S(=O)(=O)c2ccccc2)nc1 | -4 | 1 | 13* | -1 | -1 | 0 | -0.08
COCCCNC(=O)CN1C(=O)/C(=C\c2ccc(C)cc2)Sc2ccccc21 | -6 | -3 | -2 | 2 | 2 | -3 | x
Cc1ccc(S(=O)(=O)Nc2cc(C(C(=O)OC(C)C)C(=O)C(F)(F)F)c(O)c3ccccc23)c(C)c1 (centres undefined) | -4 | x | 51* | 3 | -2 | 0 | 10*
COc1ccccc1Cn1c(=S)[nH]c2ccccc2c1=O | -21 | 1 | 99* | 0 | -2 | -3 | 0.01
COc1cccc(CNC(=O)[C@@H]2CCCN2C(=O)OC(C)(C)C)c1 | -10 | x | x | x | x | x | x
CN(C)CCNC(=O)c1c(NC(=O)c2ccccc2)sc2c1CCCC2 | -5 | x | 17* | -3 | x | -1 | -0.15
Cc1c(N)cc(N)cc1C(=O)O | -5 | -1 | 15* | -2 | 24 | -1 | -0.15
COC(=O)c1ccc(OC(=O)CN2C(=O)c3ccccc3C2=O)cc1 | -20 | x | 57* | -2 | 25 | -1 | -0.1
Cc1ccc2cccc(OC(=O)c3cccnc3Oc3ccccc3)c2n1 | -3 | x | x | x | x | x | x
Cc1ccc(S(=O)(=O)Nc2ccc(O)c3ccccc23)c(C)c1 | -4 | -6 | 12* | 3 | 1 | 0 | 1.2*
CC(=O)N1CCN(S(=O)(=O)c2cccc(C(=O)NNC(=O)c3ccc(Br)cc3)c2)CC1 | -14 | x | 48* | x | 27 | 1 | 0 | Dye-only ctr=-23
Cc1snc(S(=O)(=O)/C(C#N)=N/Nc2cccc(C(F)(F)F)c2)c1C#N | x | -2 | 12* | 1 | -2 | -2 | 0.19
Cc1cc(NC(=O)CSc2nnc(-c3ccncc3)n2C)n(-c2ccccc2)n1 | -4 | 77* | 15* | 0 | 12 | 0 | -0.15 | Dye-only ctr=-22
O=c1[nH]c2c(s1)C=Nc1ccccc1N2 | -6 | -3 | 38* | 38* | 54 | 1 | -0.04 | Dye-only ctr=-20
Cc1nc(Cl)c2c(n1)NC1=C(O2)C(=O)CCC1 | -17 | 4 | 28* | 16 | 51 | -3 | -0.12 | Dye-only ctr=-23
O=c1[nH]c2cc(C(F)(F)F)ccc2n1-c1cc(C(F)(F)F)ccc1O | -5 | -2 | 15* | 0 | -4 | 0 | 0.03
COC(=O)C1=COC(C)C2CN3CCc4c([nH]c5ccccc45)C3CC12 (centres undefined) | x | 2 | 15* | 21 | 45 | 0 | 0.01
CCOc1ccc(S(=O)(=O)Nc2cccc(C(=O)NCCCn3ccnc3)c2)cc1 | -16 | x | 27* | -8 | 12 | 0 | 0.01
Cc1cc[n+](-c2[nH]c(=O)sc2/C=N/NC([S-])=Nc2ccccc2)cc1C | -7 | -7 | 32* | x | 48 | 0 | 0.02
CN1CC=C2C(C#N)=C(N)C(C#N)(C#N)[C@H](c3cccs3)[C@H]2C1 | x | 6 | 26* | 13 | 57 | 0 | -0.02 | Dye-only ctr=-28
CCCCCCn1c(=O)[nH]c2nc3cc(N)c(C)cc3nc2c1=O | 1 | 5 | 27* | x | 49 | 0 | 0.59 | Dye-only ctr=-21
CCOC(=O)C1=CCN(S(=O)(=O)c2cccc(Cl)c2)C1c1ccc(Cl)cc1 (centres undefined) | -2 | x | x | x | x | x | x
CCOC(=O)Cc1csc2nc(-c3ccccc3)cn12 | -12 | x | x | x | x | x | x
CCOC(=O)C1=CCN(S(=O)(=O)c2ccc(Br)cc2)C1c1cccc(Br)c1 (centres undefined) | -2 | x | x | x | x | x | x
SMILES | CaV13 FRET inh | CAL PDZ FP-1 | Keap1-Nrf2 PPI | LANA-H2B inh | LANA DNA inh | CAL PDZ FP-2 | Keap1 Kelch bind | others
O=C(CSC1=NNC(c2ccccn2)S1)Nc1cccc(Cl)c1 (centres undefined) | 3 | x | 19* | 4 | 12 | -1 | -0.17
C[C@@H]1CN([C@@H](C)CO)C(=O)CCCn2cc(nn2)CO[C@H]1CN(C)C(=O)Nc1cccc(C(F)(F)F)c1 | -6 | x | x | x | x | x | x
O=c1[nH]c(=S)[nH]c2c1C(c1ccc(Br)cc1)c1c([nH]c(=S)[nH]c1=O)O2 | -19 | 31* | 45* | -7 | 112* | x | -0.12 | Dye-only ctr=-26
Cc1ccnc(NC(=O)c2ccc(COc3c(F)c(F)cc(F)c3F)o2)c1 | -4 | x | -2 | -1 | 0 | -1 | x
Oc1ccccc1Nc1ccccn1 | -5 | -5 | -8 | -2 | 1 | x | x
Cc1[nH]c2ccccc2c1C(=O)C(=O)NCCCn1ccnc1 | -3 | -5 | -2 | -3 | -5 | 0 | x
Cc1cc(C)c(NC(=O)CC(C)(C)C)c(Cl)c1 | 0 | -2 | 3 | 2 | -2 | -1 | x
CCNC(=O)N(C)[C@H]1C[C@@H](c2ccccc2)N(C(C)=O)C[C@H]1CO | -5 | x | x | x | x | x | x
Clc1ccc(Nc2nnc(-c3ccc4c(c3)OCO4)o2)cc1 | -8 | x | x | x | x | x | x
O=C(CC[C@H]1O[C@@H](n2ccc(=O)[nH]c2=O)[C@H](O)[C@@H]1O)N[C@H](Cc1ccccc1)C(=O)NCC1CCCO1 (some centres undefined) | -3 | x | x | x | x | x | x
OCCCNCc1ccc(N(c2ccccc2)c2ccccc2)cc1 | -8 | x | 2 | -1 | 1 | 0 | x
CC(C)C1OC2(C)OC(=N)C1(C#N)C(C#N)(C#N)C2c1ccccc1 (centres undefined) | -6 | 0 | 21* | 4 | 94* | -2 | -0.06 | Dye-only ctr=-31
Cc1ccc(NC(=S)NCc2ccc(F)cc2)c(C)c1 | -20 | x | 22* | -4 | 28 | -1 | -0.16 | Dye-only ctr=-24
Nc1ccc(-c2nc3ccc(N)cc3[nH]2)cc1 | -22 | x | 0 | 1 | 0 | 2 | x
CN1CC=C2C(C#N)=C(N)C(C#N)(C#N)C(c3ccsc3)C2C1 (centres undefined) | -6 | x | 17* | 10 | 36 | 0 | -0.17

Source: PubChem
